{"source": "paper PMC3685236", "about": "(International Journal of Molecular Sciences, 2007)", "format_in_all_cases": "cell-based", "key": {"[1]": {"tested_on": "HeLa cells", "assay": "Antiproliferative activity, Kenacid Blue R dye binding cell survival, HeLa", "conditions": "Homo sapiens", "in_short": "(§1)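 Adherent cells seeded at 2,000/well (HeLa, Fem-X) or 6,000/well (LS174); compounds added 20 h later at five double-diluted concentrations (20 mM DMSO stocks, final 0–300 μM). Continuous 72 h exposure, 37 °C, 5% CO2. PBS wash, methanol/acetic acid (3:1) fixation, 0.04% Coomassie R-250 staining, A570. Survival % vs medium-only control after cell-free blank subtraction; IC50 read from survival–concentration plot.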"}, "[2]": {"tested_on": "PBMC", "assay": "Cytotoxicity toward healthy peripheral blood mononuclear cells", "conditions": "Homo sapiens, 72 h, read-out: IC50 PBMC", "in_short": "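Unstimulated PBMC (no mitogen) were isolated from heparinized blood of two healthy donors by Lymphoprep gradient and washed three times in Haemaccel. Seeded at 150,000/well, then dosed 2 h later in triplicate at five final concentrations. After 72 h, cells were centrifuged (10 min, 2,000 rpm), fixed in methanol/acetic acid and stained with Kenacid Blue R, and A570 was read. Survival % vs medium control, cell-free blank subtracted.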"}, "[3]": {"tested_on": "Fem-X cells", "assay": "Antiproliferative activity, Kenacid Blue R dye binding cell survival, Fem-X", "conditions": "Homo sapiens, 72 h, read-out: IC50 (μM) Fem-X", "in_short": "as §1"}, "[4]": {"tested_on": "K562 cells", "assay": "Antiproliferative activity, Kenacid Blue R dye binding cell survival, K562", "conditions": "Homo sapiens, K562, 72 h, read-out: IC50 (μM) K562", "in_short": "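K562 suspension culture in RPMI 1640 with 10% heat-inactivated FBS, 3 mM glutamine, 25 mM Hepes, pH 7.2. Seeded 3,000 cells/well and dosed 2 h later at five double-diluted concentrations (final 0–300 μM, from DMSO stocks). Exposure was 72 h at 37 °C, 5% CO2. Total protein by Kenacid Blue R (Coomassie R-250) staining, A570, blank-corrected. IC50 taken from survival % vs concentration.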"}, "[5]": {"tested_on": "LS174 cells", "assay": "Antiproliferative activity, Kenacid Blue R dye binding cell survival, LS174", "conditions": "Homo sapiens, LS174, 72 h, read-out: IC50 (μM) LS174", "in_short": "as §1"}, "[6]": {"conditions": "read-out: Obtained log(1/(IC50)) (converted)"}}, "note": "Read-outs that look alike come from different tables or passages of the source.", "data": [{"smiles": "CC(C)(C(=O)O)C(C)(O)c1ccc(-c2ccccc2)cc1", "note": "(stereo not shown) [Compound 1, 3-Hydroxy-2,2-dimethyl-3-(4-biphenylyl)butanoic acid]", "values": [{"measurement": "IC50", "setting": "[1]; 72 h, read-out: IC50 (μM) HeLa", "result": 62.2, "unit": "µM"}, {"measurement": "IC50", "setting": "[1]; [6]", "result": 62.2, "unit": "µM"}, {"measurement": "IC50", "setting": "[2]", "result": "> 300", "unit": "µM"}, {"measurement": "IC50", "setting": "[3]", "result": 205, "unit": "µM"}, {"measurement": "IC50", "setting": "[4]", "result": 141, "unit": "µM"}, {"measurement": "IC50", "setting": "[5]", "result": 154, "unit": "µM"}]}, {"smiles": "CC(C)(C(=O)O)C(O)(c1ccccc1)c1ccccc1", "note": "[Compound 2, 3-Hydroxy-2,2-dimethyl-3,3-diphenylpropanoic acid]", "values": [{"measurement": "IC50", "setting": "[1]; 72 h, read-out: IC50 (μM) HeLa", "result": 80.6, "unit": "µM"}, {"measurement": "IC50", "setting": "[1]; [6]", "result": 80.5, "unit": "µM"}]}, {"smiles": "CC(C(=O)O)C(O)c1ccccc1Cl", "note": "(stereo not shown) [Compound 3, 3-Hydroxy-2-methyl-3-(2-chlorophenyl)propanoic acid]", "values": [{"measurement": "IC50", "setting": "[1]; 72 h, read-out: IC50 (μM) HeLa", "result": 97.2, "unit": "µM"}, {"measurement": "IC50", "setting": "[1]; [6]", "result": 97.3, "unit": "µM"}, {"measurement": "IC50", "setting": "[2]", "result": "> 300", "unit": "µM"}, {"measurement": "IC50", "setting": "[3]", "result": 89, "unit": "µM"}, {"measurement": "IC50", "setting": "[4]", "result": 92, "unit": "µM"}, {"measurement": "IC50", "setting": "[5]", "result": 93, "unit": "µM"}]}, {"smiles": "CC(O)(CC(=O)O)c1ccc(-c2ccccc2)cc1", "note": "(stereo not shown) [Compound 4, 3-Hydroxy-3-(4-biphenylyl)butanoic acid]", "values": [{"measurement": "IC50", "setting": "[1]; 72 h, read-out: IC50 (μM) HeLa", "result": 98.7, "unit": "µM"}, {"measurement": "IC50", "setting": "[1]; [6]", "result": 98.6, "unit": "µM"}, {"measurement": "IC50", "setting": "[2]", "result": "> 300", "unit": "µM"}, {"measurement": "IC50", "setting": "[3]", "result": "> 200", "unit": "µM"}, {"measurement": "IC50", "setting": "[4]", "result": "> 200", "unit": "µM"}, {"measurement": "IC50", "setting": "[5]", "result": "> 200", "unit": "µM"}]}, {"smiles": "CC(C(=O)O)C(O)(c1ccccc1)c1ccccc1", "note": "(stereo not shown) [Compound 6, 3-Hydroxy-2-methyl-3,3-diphenylpropanoic acid]", "values": [{"measurement": "IC50", "setting": "[1]; 72 h, read-out: IC50 (μM) HeLa", "result": 99.4, "unit": "µM"}, {"measurement": "IC50", "setting": "[1]; [6]", "result": 99.3, "unit": "µM"}]}, {"smiles": "CC(C)(C(=O)O)C(O)c1ccc(Cl)cc1", "note": "(stereo not shown) [Compound 7, 3-Hydroxy-2,2-dimethyl-3-(4-chlorophenyl)propanoic acid]", "values": [{"measurement": "IC50", "setting": "[1]; 72 h, read-out: IC50 (μM) HeLa", "result": 106, "unit": "µM"}, {"measurement": "IC50", "setting": "[1]; [6]", "result": 106, "unit": "µM"}, {"measurement": "IC50", "setting": "[2]", "result": "> 300", "unit": "µM"}, {"measurement": "IC50", "setting": "[3]", "result": "> 200", "unit": "µM"}, {"measurement": "IC50", "setting": "[4]", "result": "> 200", "unit": "µM"}, {"measurement": "IC50", "setting": "[5]", "result": "> 200", "unit": "µM"}]}, {"smiles": "O=C(O)CC(O)c1ccccc1Cl", "note": "(stereo not shown) [Compound 8, 3-Hydroxy-3-(2-chlorophenyl)propanoic acid]", "values": [{"measurement": "IC50", "setting": "[1]; 72 h, read-out: IC50 (μM) HeLa", "result": 118, "unit": "µM"}, {"measurement": "IC50", "setting": "[1]; [6]", "result": 118, "unit": "µM"}, {"measurement": "IC50", "setting": "[3]", "result": "> 200", "unit": "µM"}, {"measurement": "IC50", "setting": "[4]", "result": "> 200", "unit": "µM"}, {"measurement": "IC50", "setting": "[5]", "result": "> 200", "unit": "µM"}]}, {"smiles": "CC(C)(C(=O)O)C(C)(O)c1ccccc1", "note": "(stereo not shown) [Compound 11, 3-Hydroxy-2,2-dimethyl-3-phenylbutanoic acid]", "values": [{"measurement": "IC50", "setting": "[1]; 72 h, read-out: IC50 (μM) HeLa", "result": 133, "unit": "µM"}, {"measurement": "IC50", "setting": "[1]; [6]", "result": 133, "unit": "µM"}, {"measurement": "IC50", "setting": "[2]", "result": "> 300", "unit": "µM"}]}, {"smiles": "CC(C)Cc1ccc(C(C)(O)CC(=O)O)cc1", "note": "(stereo not shown) [Compound 12, 3-Hydroxy-3(4-isobutylphenyl)butanoic acid]", "values": [{"measurement": "IC50", "setting": "[1]; 72 h, read-out: IC50 (μM) HeLa", "result": 151, "unit": "µM"}, {"measurement": "IC50", "setting": "[1]; [6]", "result": 151, "unit": "µM"}, {"measurement": "IC50", "setting": "[2]", "result": "> 300", "unit": "µM"}, {"measurement": "IC50", "setting": "[3]", "result": "> 200", "unit": "µM"}, {"measurement": "IC50", "setting": "[4]", "result": "> 200", "unit": "µM"}, {"measurement": "IC50", "setting": "[5]", "result": "> 200", "unit": "µM"}]}, {"smiles": "CC(C)(C(=O)O)C(O)c1ccccc1", "note": "(stereo not shown) [Compound 13, 3-Hydroxy-2,2-dimethyl-3-phenylpropanoic acid]", "values": [{"measurement": "IC50", "setting": "[1]; 72 h, read-out: IC50 (μM) HeLa", "result": 165, "unit": "µM"}, {"measurement": "IC50", "setting": "[1]; [6]", "result": 165, "unit": "µM"}]}, {"smiles": "O=C(O)CC(O)(c1ccccc1)c1ccccc1", "note": "[Compound 14, 3-Hydroxy-3,3-diphenylpropanoic acid]", "values": [{"measurement": "IC50", "setting": "[1]; 72 h, read-out: IC50 (μM) HeLa", "result": 183, "unit": "µM"}, {"measurement": "IC50", "setting": "[1]; [6]", "result": 182, "unit": "µM"}]}]}
